Experimental findings from ChEMBL document CHEMBL1147105, “In vitro and in vivo activities of PD 0305970 and PD 0326448, new bacterial gyrase/topoisomerase inhibitors with potent antibacterial activities versus multidrug-resistant gram-positive and fastidious organism groups” (2007) are described below.

Each structure is given as a SMILES string. Converted amounts (≈) assume the structure as drawn. The source made the active and inactive calls.

Assay [1] has as its system Staphylococcus aureus. Briefly: Antibacterial efficacy against ciprofloxacin and methicillin-resistant Staphylococcus aureus SA2017 infected orally dosed CD1 mouse model. Format: functional. In outline: (§1)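 Sepsis model in female CD1 mice (6–8 weeks, 18–22 g). Lethal i.p. challenge (0.5 ml) at ≥100 median lethal doses. Streptococci were given in Todd-Hewitt broth; other organisms were given with 20% hog gastric mucin. A single oral gavage dose (0.5 ml, in 0.5% methylcellulose) was given at the time of challenge. The PD50 (mg/kg) was calculated by probit analysis.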

Assay [2] has as its system Staphylococcus aureus. The assay can be described thus: Antibacterial efficacy against methicillin-susceptible Staphylococcus aureus UC76 infected orally dosed CD1 mouse model. Format: functional. The conditions noted are these: UC76, po; for ED50: read-out: PD50. Put shortly:
as §1

The subject of assay [3] is Streptococcus pyogenes. The assay can be described thus: Antibacterial efficacy against Streptococcus pyogenes C203 infected orally dosed CD1 mouse model. In kind it is functional. The conditions noted are these: C203, po; for ED50: read-out: PD50. Put shortly:
as §1

The subject of assay [4] is Streptococcus pneumoniae. The assay can be described thus: Antibacterial activity against Streptococcus pneumoniae 7785. Format: functional.
Assay [5] has as its system Streptococcus pneumoniae. The assay can be described thus: Antibacterial activity against Streptococcus pneumoniae 1-970-2 with gyrB Asp435Glu, Glu475Ala and parE Pro475Ser mutation. In kind it is functional.
Assay [6] has as its system Streptococcus pneumoniae. The assay can be described thus: Bactericidal activity against Streptococcus pneumoniae SV1 at 0.008 ug/ml by time-kill study. In kind it is functional, organism-based. Put shortly:
(§2)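 Time-kill in 10 ml of cation-adjusted Mueller-Hinton broth with 3% lysed horse blood, without agitation. Multiples of MIC tested. Samples taken at 0, 2, 4, 6 and 24 h and plated on tryptic soy agar with 5% sheep blood after ≥250-fold dilution, detection limit 10 CFU/ml. Counts read after 24 h at 35°C. Bactericidal defined as a ≥3 log10 drop from the starting inoculum within 24 h.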

In assay [7] the test system is Streptococcus pneumoniae. The assay can be described thus: Antibacterial activity against Streptococcus pneumoniae 1-970-1 with gyrB Asp435Glu mutation. In kind it is functional.
Assay [8] concerns Streptococcus pneumoniae. Briefly: Bactericidal activity against Streptococcus pneumoniae SV1 at 2 ug/ml by time-kill study. In kind it is functional, organism-based. Put shortly:
as §2

Assay [9] relates to Streptococcus pyogenes. The assay can be described thus: Bactericidal activity against Streptococcus pyogenes C203 at 0.008 ug/ml by time-kill study. Format: functional, organism-based. In outline: as §2
In a further assay the test system is Escherichia coli. The assay can be described thus: Antibacterial efficacy against Escherichia coli Vogel infected orally dosed CD1 mouse model. Format: functional. In outline:
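Female CD1 mice, 6–8 weeks old (18–22 g), challenged intraperitoneally (0.5 ml) with ≥100 median lethal doses suspended in 20% hog gastric mucin. Single oral gavage dose at the time of challenge, in 0.5% methylcellulose. Untreated controls of 10 mice per group. PD50 (mg/kg), the dose protecting 50% of mice from lethal infection, calculated by probit analysis.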

Assay [10] concerns Streptococcus pyogenes. Briefly: Bactericidal activity against Streptococcus pyogenes C203 at 2 ug/ml by time-kill study. Format: functional, organism-based. In outline: as §2

By MIC is commonly meant the lowest concentration found to suppress growth. Lower therefore signals inhibition by little substance. As to `C[C@H]1COc2c(N3CCN(C)CC3)c(F)cc3c(=O)c(C(=O)O)cn1c23.C[C@H]1COc2c(N3CCN(C)CC3)c(F)cc3c(=O)c(C(=O)O)cn1c23.O` [LEVOFLOXACIN], the values for the MIC against Staphylococcus aureus [1], against Staphylococcus aureus [2] and in the assay on Streptococcus pyogenes [3] were 8 µg/mL, 0.125 µg/mL and 0.5 µg/mL, respectively. Moreover, the ED50 with Staphylococcus aureus [2] came out at 4.6 mg/kg; with Streptococcus pyogenes [3], 17.7 mg/kg.

Consider `Cc1c(N2CC[C@@H]([C@H](C)N)C2)c(F)cc2c(=O)n(N)c(=O)n(C3CC3)c12`, for which the MIC with Streptococcus pneumoniae [4] worked out at 0.03 µg/mL (≈ 0.083 µM); in the assay with Staphylococcus aureus [1], 0.25 µg/mL (≈ 0.692 µM); in the assay with Streptococcus pneumoniae [5] it was 0.125 µg/mL (≈ 0.346 µM); against Staphylococcus aureus [2] it was 0.06 µg/mL (≈ 0.166 µM); in the assay on Streptococcus pneumoniae [7] it was 0.06 µg/mL (≈ 0.166 µM); with Streptococcus pyogenes [3], 0.015 µg/mL (≈ 0.0415 µM). Further, the MIC against Escherichia coli came to 1 µg/mL (≈ 2.77 µM). Further, the ED50 in the assay on Staphylococcus aureus [1] (read-out: PD50) was 23 mg/kg; with Staphylococcus aureus [2], 1.9 mg/kg; with Streptococcus pyogenes [3], 0.7 mg/kg; in the assay with Escherichia coli (read-out: PD50), 82 mg/kg. In addition, the result in the assay on Streptococcus pneumoniae [6], in the assay with Streptococcus pneumoniae [8], in the assay on Streptococcus pyogenes [9] and in the assay with Streptococcus pyogenes [10] was Active.
